Laboratory results: ChEMBL document CHEMBL3865832, “Rhizovarins A-F, Indole-Diterpenes from the Mangrove-Derived Endophytic Fungus Mucor irregularis QEN-189” (J Nat Prod, 2016)
Structures can show the parent of a compound that is named as a salt.

How the values were obtained:
[1] = Cytotoxicity against human A549 cells after 48 hrs by SRB assay; type: functional, cell-based; conditions: A549, 48 h
Method in brief: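 A549 human lung adenocarcinoma cells; cytotoxicity read by sulforhodamine B (SRB) staining, with adriamycin as positive control.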

[2] = Cytotoxicity against human HL60 cells after 48 hrs by MTT assay; type: functional, cell-based; conditions: HL-60, 48 h
Method in brief: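 HL-60 human leukemia cells; viability read by MTT reduction, with adriamycin as positive control.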

Compound	IC50 [1]	IC50 [2]
C=C(C)[C@H]1O[C@H]2CC[C@@]3(C)[C@@](O)(CC[C@H]4Cc5c([nH]c6ccccc56)[C@@]43C)[C@]23O[C@@H]3[C@H]1O	> 10 µM	> 10 µM
CC(C)(O)[C@H]1O[C@H]2CC[C@@]3(C)[C@@H](CC[C@H]4Cc5c([nH]c6ccccc56)[C@@]43C)C2=C[C@H]1O	4.6 µM	2.6 µM
C=C(C)[C@H]1O[C@H]2CC[C@@]3(C)[C@@](O)(CC[C@H]4Cc5c([nH]c6ccccc56)[C@@]43C)C2=C[C@H]1O	> 10 µM	> 10 µM
C=C1Cc2ccc3[nH]c4c(c3c2[C@H]2[C@@H]1C[C@@H]2C(C)(C)O)C[C@@H]1CC[C@@]2(O)C3=C[C@@H](O)[C@@H](C(=C)C)O[C@H]3CC[C@]2(C)[C@@]41C	> 10 µM	> 10 µM
C=C1Cc2ccc3[nH]c4c5c3c2[C@H]2[C@@H]1C[C@@H]2C(C)(C)O[C@H]5[C@@H]1CC[C@@]2(O)C3=C[C@@H](O)[C@@H](C(=C)C)O[C@H]3CC[C@]2(C)[C@@]41C	> 10 µM	> 10 µM
C=C(C)[C@H]1O[C@H]2CC[C@@]3(C)[C@@](O)(CC[C@]4(O)O[C@@H]5OC(C)(C)[C@H]6C[C@@H]7C(=C)Cc8c(Cl)cc9[nH]c(c5c9c8[C@@]76O)[C@]34C)[C@]23O[C@@H]3[C@H]1O	11.5 µM	9.6 µM
CC(=O)OC(C)(C)[C@H]1O[C@H]2CC[C@@]3(C)[C@@H](CC[C@H]4Cc5c([nH]c6ccccc56)[C@@]43C)C2=CC1=O	> 10 µM	> 10 µM
C=C(C)[C@@H]1CC=C2[C@H](CC[C@@]3(C)[C@@]2(O)CC[C@H]2Cc4c([nH]c5ccc6c(c45)[C@@H]4[C@@H](C(C)(C)O)C[C@@H]4C6(C)C)[C@@]23C)O1	> 10 µM	> 10 µM
C=C(C)[C@H]1C[C@H](C(C)(C)O)[C@H]1c1cccc2c1C(=O)C[C@@H]1CC[C@@]3(O)C4=C[C@@H](O)[C@@H](C(=C)C)O[C@H]4CC[C@]3(C)[C@@]1(C)C(=O)N2	> 10 µM	> 10 µM
C=C1Cc2c(Cl)cc3[nH]c4c5c3c2[C@H]2[C@@H]1C[C@@H]2C(C)(C)O[C@H]5[C@@H]1CC[C@@]2(O)[C@@]35O[C@@H]3[C@@H](O)[C@@H](C(=C)C)O[C@H]5CC[C@]2(C)[C@@]41C [PENITREM F]	8.2 µM	3.3 µM
C=C1Cc2ccc3[nH]c4c(c3c2[C@H]2[C@@H]1C[C@@H]2C(C)(C)O)[C@@H](OC)[C@@H]1CC[C@@]2(O)[C@@]35O[C@@H]3[C@@H](O)[C@@H](C(=C)C)O[C@H]5CC[C@]2(C)[C@@]41C	9.2 µM	> 10 µM
C=C(C)[C@H]1O[C@H]2CC[C@@]3(C)[C@@](O)(CC[C@H]4[C@@H]5OC(C)(C)[C@H]6C[C@@H]7C(=C)Cc8ccc9[nH]c(c5c9c8[C@@]76O)[C@@]43C)[C@]23O[C@@H]3[C@H]1O	> 10 µM	> 10 µM
COc1cccc2c1C(=O)c1c(O)c3c(c(O)c1C2=O)C[C@@](O)(C(=O)CO)C[C@@H]3O[C@H]1C[C@H](N)[C@H](O)[C@H](C)O1 [DOXORUBICIN HYDROCHLORIDE]	0.3 µM	0.067 µM
C=C(C)[C@H]1O[C@H]2CC[C@@]3(C)[C@@](O)(CC[C@H]4[C@@H]5OC(C)(C)[C@H]6C[C@@H]7C(=C)Cc8c(Cl)cc9[nH]c(c5c9c8[C@@]76O)[C@@]43C)[C@]23O[C@@H]3[C@H]1O	8.4 µM	7 µM
C=C1Cc2c(Cl)cc3[nH]c4c5c3c2[C@H]2[C@@H]1C[C@@H]2C(C)(C)O[C@H]5[C@@H]1CC[C@@]2(O)C3=C[C@@H](O)[C@@H](C(=C)C)O[C@H]3CC[C@]2(C)[C@@]41C [PENITREM C]	8 µM	4.7 µM
C=C(C)[C@H]1O[C@H]2CC[C@@]3(C)[C@@](O)(CC[C@]4(OC)O[C@@H]5OC(C)(C)[C@H]6C[C@@H]7C(=C)Cc8ccc9[nH]c(c5c9c8[C@@]76O)[C@@]43C)[C@]23O[C@@H]3[C@H]1O	> 10 µM	> 10 µM
C=C1Cc2ccc3[nH]c4c5c3c2[C@H]2[C@@H]1C[C@@H]2C(C)(C)O[C@H]5[C@@H]1CC[C@@]2(O)[C@@]35O[C@@H]3[C@@H](O)[C@@H](C(=C)C)O[C@H]5CC[C@]2(C)[C@@]41C [PENITREM B]	> 10 µM	> 10 µM
C=C(C)[C@H]1O[C@H]2CC[C@@]3(C)[C@@](O)(CC[C@]4(OC)O[C@@H]5OC(C)(C)[C@H]6C[C@@H]7C(=C)Cc8c(Cl)cc9[nH]c(c5c9c8[C@@]76O)[C@@]43C)[C@]23O[C@@H]3[C@H]1O	6.3 µM	5 µM
